Results taken from ChEMBL document CHEMBL1129639, “Synthesis and cardiotonic activity of novel pyrimidine derivatives: crystallographic and quantum chemical studies” (J Med Chem, 1996).

What was measured:
Cavia porcellus [1] = organism: Cavia porcellus; assay: Effect on the contractile force of spontaneously beating atria from Reserpine-treated guinea pigs as percentage variation from the control at concentration of 3 x 10E-4 M; type: functional
How it was run: (§1)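 Atria from reserpine-treated guinea pigs (reserpine 2 mg/kg ip, 48 and 24 h before death; only tyramine-unresponsive preparations used). Bath solution at 29 °C, gassed 95% O2/5% CO2, pH 7.5, resting tension […]. After 90 min equilibration, compound added cumulatively, 5 min per concentration. Isometric developed-tension amplitude or beating rate given as % variation from untreated control. Mean ± SEM, 6-10 assays.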

Cavia porcellus [2] = organism: Cavia porcellus; assay: Compound was evaluated for its effect on the frequency rate of spontaneously beating atria from Reserpine-treated guinea pigs as percentage variation from the control at concentration of 3 x 10E-6 M; type: functional; how it was run: as §1
Cavia porcellus [3] = organism: Cavia porcellus; assay: Effect on the contractile force of spontaneously beating atria from Reserpine-treated guinea pigs as percentage variation from the control at concentration of 3 x 10E-6 M; type: functional; how it was run: as §1
Cavia porcellus [4] = organism: Cavia porcellus; assay: Effect on the contractile force of spontaneously beating atria from Reserpine-treated guinea pigs as percentage variation from the control at concentration of 10E-5 M; type: functional; how it was run: as §1
Cavia porcellus [5] = organism: Cavia porcellus; assay: Effect on the frequency rate of spontaneously beating atria from Reserpine-treated guinea pigs as percentage variation from the control at concentration of 10E-3 M; type: functional; how it was run: as §1
Cavia porcellus [6] = organism: Cavia porcellus; assay: Effect on the frequency rate of spontaneously beating atria from Reserpine-treated guinea pigs as percentage variation from the control at concentration of 10E-5 M; type: functional; how it was run: as §1
Cavia porcellus [7] = organism: Cavia porcellus; assay: Compound was evaluated for its effect on the frequency rate of spontaneously beating atria from Reserpine-treated guinea pigs as percentage variation from the control at concentration of 3 x 10E-4 M; type: functional; how it was run: as §1
Cavia porcellus [8] = organism: Cavia porcellus; assay: Effect on the contractile force of spontaneously beating atria from Reserpine-treated guinea pigs as percentage variation from the control at concentration of 3 x 10E-5 M; type: functional; how it was run: as §1
Cavia porcellus [9] = organism: Cavia porcellus; assay: Effect on the contractile force of spontaneously beating atria from Reserpine-treated guinea pigs as percentage variation from the control at concentration of 10E-3 M; type: functional; how it was run: as §1
Cavia porcellus [10] = organism: Cavia porcellus; assay: Effect on the contractile force of spontaneously beating atria from Reserpine-treated guinea pigs as percentage variation from the control at concentration of 10E-6 M; type: functional; how it was run: as §1
Cavia porcellus [11] = organism: Cavia porcellus; assay: Effect on the contractile force of spontaneously beating atria from Reserpine treated guinea pigs as percentage variation from the control at concentration of 10E-4 M; type: functional; how it was run: as §1
Cavia porcellus [12] = organism: Cavia porcellus; assay: Effect on the frequency rate of spontaneously beating atria from Reserpine-treated guinea pigs as percentage variation from the control at concentration of 10E-6 M; type: functional; how it was run: as §1
Cavia porcellus [13] = organism: Cavia porcellus; assay: Effect on the frequency rate of spontaneously beating atria from Reserpine-treated guinea pigs as percentage variation from the control at concentration of 10E-4 M; type: functional; how it was run: as §1
Cavia porcellus [14] = organism: Cavia porcellus; assay: Compound was evaluated for its effect on the frequency rate of spontaneously beating atria from Reserpine-treated guinea pigs as percentage variation from the control at concentration of 3 x 10E-5 M; type: functional; how it was run: as §1
Cavia porcellus [15] = organism: Cavia porcellus; assay: Compound was evaluated for its effect on the frequency rate of spontaneously beating atria from Reserpine-treated guinea pigs as percentage variation from the control at different concentration of 3 x 10E-5 M; type: functional; how it was run: as §1
Cavia porcellus [16] = organism: Cavia porcellus; assay: Compound was evaluated for its effect on the frequency rate of spontaneously beating atria from Reserpine-treated guinea pigs as percentage variation from the control at different concentration of 10E-3 M; type: functional; how it was run: as §1
Cavia porcellus [17] = organism: Cavia porcellus; assay: Compound was evaluated for its effect on the frequency rate of spontaneously beating atria from Reserpine-treated guinea pigs as percentage variation from the control at different concentration of 10E-4 M; type: functional; how it was run: as §1
Cavia porcellus [18] = organism: Cavia porcellus; assay: Compound was evaluated for its effect on the frequency rate of spontaneously beating atria from Reserpine-treated guinea pigs as percentage variation from the control at different concentration of 3 x 10E-4 M; type: functional; how it was run: as §1
Cavia porcellus [19] = organism: Cavia porcellus; assay: Compound was evaluated for its effect on the frequency rate of spontaneously beating atria from Reserpine-treated guinea pigs as percentage variation from the control at different concentration of 10E-5 M; type: functional; how it was run: as §1
Cavia porcellus [20] = organism: Cavia porcellus; assay: Inotropic effect in electrically driven left atrium from reserpine-treated guinea pigs at concentration of 3 x 10E-6 M; type: functional, Cardiac atrium
How it was run: (§2)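 Electrically driven left atrium from reserpine-treated guinea pigs (tyramine-unresponsive), 29 °C, pH 7.5, resting tension […], 90 min equilibration. Compound dissolved in DMSO and added cumulatively, 5 min per step. Where used, adenosine deaminase was preincubated 20 min, and basal force was taken after ADA addition. Developed tension given as % change over control. Mean ± SEM of six assays.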

Cavia porcellus [21] = organism: Cavia porcellus; assay: Inotropic Response in Electrically Driven Left Atrium from Reserpine-Treated Guinea Pigs in the absence of adenosine deaminase (ADA) at 3 x 10E-4 M; type: functional; how it was run: as §2
Cavia porcellus [22] = organism: Cavia porcellus; assay: Inotropic Response in Electrically Driven Left Atrium from Reserpine-Treated Guinea Pigs in the presence of 2 U/mL of adenosine deaminase (ADA) at 10E-3 M; type: functional; how it was run: as §2
Cavia porcellus [23] = organism: Cavia porcellus; assay: Inotropic effect in electrically driven left atrium from reserpine-treated guinea pigs at concentration of 3 x 10E-4 M; type: functional, Cardiac atrium; how it was run: as §2
Adenosine receptor A1 = molecular target: T1, Adenosine receptor A1 (Cavia porcellus, UniProt P47745); assay: Inhibition of [3H]-CHA binding to Adenosine A1 receptor in guinea pig heart
T1 sequence (P47745 whole entry): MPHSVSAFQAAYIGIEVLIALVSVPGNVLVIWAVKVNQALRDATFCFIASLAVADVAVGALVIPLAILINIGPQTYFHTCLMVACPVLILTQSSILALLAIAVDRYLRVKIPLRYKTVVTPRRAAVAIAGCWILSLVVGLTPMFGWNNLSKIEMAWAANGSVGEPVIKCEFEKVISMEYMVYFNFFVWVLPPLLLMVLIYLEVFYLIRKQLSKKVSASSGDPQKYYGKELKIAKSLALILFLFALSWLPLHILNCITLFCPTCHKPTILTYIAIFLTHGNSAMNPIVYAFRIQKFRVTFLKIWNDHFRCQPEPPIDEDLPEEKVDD
How it was run: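 Guinea pig heart membranes prepared in 50 mM Tris-HCl pH 7.4 and pretreated with adenosine deaminase 2 IU/mL for 30 min at 37 °C. Incubated with 1 nM [3H]CHA, membranes from 15 mg tissue, 120 min at 23 °C. Bound ligand separated by GF/B filtration; nonspecific binding defined with (R)-PIA. Six concentrations tested in triplicate; IC50 by probit analysis.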

Cavia porcellus [24] = organism: Cavia porcellus; assay: Inotropic Response in Electrically Driven Left Atrium from Reserpine-Treated Guinea Pigs in the presence of 2 U/mL of adenosine deaminase (ADA) at 10E-4 M; type: functional; how it was run: as §2
Cavia porcellus [25] = organism: Cavia porcellus; assay: Inotropic Response in Electrically Driven Left Atrium from Reserpine-Treated Guinea Pigs in the absence of adenosine deaminase (ADA) at 10E-4 M; type: functional; how it was run: as §2
Cavia porcellus [26] = organism: Cavia porcellus; assay: Inotropic Response in Electrically Driven Left Atrium from Reserpine-Treated Guinea Pigs in the absence of adenosine deaminase (ADA) at 3 x 10E-6 M; type: functional; how it was run: as §2
Cavia porcellus [27] = organism: Cavia porcellus; assay: Inotropic effect in electrically driven left atrium from reserpine-treated guinea pigs at concentration of 3 x 10E-5 M; type: functional, Cardiac atrium; how it was run: as §2
Cavia porcellus [28] = organism: Cavia porcellus; assay: Inotropic effect in electrically driven left atrium from reserpine-treated guinea pigs at concentration of 10E-3 M; type: functional, Cardiac atrium; how it was run: as §2
Cavia porcellus [29] = organism: Cavia porcellus; assay: Inotropic effect in electrically driven left atrium from reserpine-treated guinea pigs at concentration of 10E-5 M; type: functional, Cardiac atrium; how it was run: as §2
Cavia porcellus [30] = organism: Cavia porcellus; assay: Inotropic Response in Electrically Driven Left Atrium from Reserpine-Treated Guinea Pigs in the absence of adenosine deaminase (ADA) at 10E-5 M; type: functional; how it was run: as §2
Cavia porcellus [31] = organism: Cavia porcellus; assay: Inotropic Response in Electrically Driven Left Atrium from Reserpine-Treated Guinea Pigs in the presence of 2 U/mL of adenosine deaminase (ADA) at 3 x 10E-5 M; type: functional; how it was run: as §2
Cavia porcellus [32] = organism: Cavia porcellus; assay: Inotropic effect in electrically driven left atrium from reserpine-treated guinea pigs at concentration of 10E-6 M; type: functional, Cardiac atrium; how it was run: as §2
Cavia porcellus [33] = organism: Cavia porcellus; assay: Inotropic effect in electrically driven left atrium from reserpine-treated guinea pigs at concentration of 10E-4 M; type: functional, Cardiac atrium; how it was run: as §2
Cavia porcellus [34] = organism: Cavia porcellus; assay: Inotropic Response in Electrically Driven Left Atrium from Reserpine-Treated Guinea Pigs in the presence of 2 U/mL of adenosine deaminase (ADA) at 10E-5 M; type: functional; how it was run: as §2
Cavia porcellus [35] = organism: Cavia porcellus; assay: Inotropic Response in Electrically Driven Left Atrium from Reserpine-Treated Guinea Pigs in the presence of 2 U/mL of adenosine deaminase (ADA) at 3 x 10E-4 M; type: functional; how it was run: as §2
Cavia porcellus [36] = organism: Cavia porcellus; assay: Inotropic Response in Electrically Driven Left Atrium from Reserpine-Treated Guinea Pigs in the absence of adenosine deaminase (ADA) at 3 x 10E-5 M; type: functional; how it was run: as §2
Cavia porcellus [37] = organism: Cavia porcellus; assay: Inotropic Response in Electrically Driven Left Atrium from Reserpine-Treated Guinea Pigs in the presence of 2 U/mL of adenosine deaminase (ADA) at 3 x 10E-6 M; type: functional; how it was run: as §2
Cavia porcellus [38] = organism: Cavia porcellus; assay: Inotropic Response in Electrically Driven Left Atrium from Reserpine-Treated Guinea Pigs in the absence of adenosine deaminase (ADA) at 10E-3 M; type: functional; how it was run: as §2

SMILES	Variation (Cavia porcellus [1])	Variation (Cavia porcellus [2])	Variation (Cavia porcellus [3])	Variation (Cavia porcellus [4])	Variation (Cavia porcellus [5])	Variation (Cavia porcellus [6])	Variation (Cavia porcellus [7])	Variation (Cavia porcellus [8])	Variation (Cavia porcellus [9])	Variation (Cavia porcellus [10])	Variation (Cavia porcellus [11])	Variation (Cavia porcellus [12])	Variation (Cavia porcellus [13])	Variation (Cavia porcellus [14])	also measured
COCc1nc(N(C)C)ncc1C(=O)OC	18.95%	0%	6.93%	11.14%	11.43%	2.85%	7.14%	14.95%	25.41%	3.04%	16.95%	0%	7.14%	3.57%	–
Cc1nc(N(C)C)ncc1C(=O)O	15.77%	6.45%	3.77%	5.18%	-3.12%	9.67%	6.45%	8.62%	21.96%	0%	10.82%	0%	3.22%	3.22%	–
CN(C)c1ncc(C(=O)O)c(C(C)(C)C)n1	14.21%	3.33%	7.58%	9.67%	–	–	–	12.51%	18.64%	3.51%	13.23%	0%	–	–	Variation (Cavia porcellus [15]): 3.33%; Variation (Cavia porcellus [16]): 11.11%; Variation (Cavia porcellus [17]): 3.71%; Variation (Cavia porcellus [18]): 7.42%; Variation (Cavia porcellus [19]): 3.33%
CN(C)c1ncc(C(=O)O)c(Cc2ccccc2)n1	67.75%	0%	9.37%	15.24%	-10.25%	0%	-5.69%	22.89%	88.05%	3.52%	35.26%	0%	-5.02%	-3.85%	Variation (Cavia porcellus [20]): 9.7%; Increase (Cavia porcellus [21]): 66.21%; Increase (Cavia porcellus [22]): 57.2%; Variation (Cavia porcellus [23]): 53%; IC50 (Adenosine receptor A1): 583 µM; Increase (Cavia porcellus [24]): 19.1%; Increase (Cavia porcellus [25]): 44.95%; Increase (Cavia porcellus [26]): 11.21%; Variation (Cavia porcellus [27]): 24.7%; Variation (Cavia porcellus [28]): 78.6%; Variation (Cavia porcellus [29]): 16.5%; Increase (Cavia porcellus [30]): 27.41%; Increase (Cavia porcellus [31]): 9.52%; Variation (Cavia porcellus [32]): 3.23%; Variation (Cavia porcellus [33]): 36.3%; Increase (Cavia porcellus [34]): 4.76%; Increase (Cavia porcellus [35]): 33.3%; Increase (Cavia porcellus [36]): 33.61%; Increase (Cavia porcellus [37]): 0%; Increase (Cavia porcellus [38]): 88.35%
